# Laboratory results: ChEMBL document CHEMBL4043283, “Discovery and Preclinical Development of IIIM-290, an Orally Active Potent Cyclin-Dependent Kinase Inhibitor” (J Med Chem, 2018)
# What was measured:
# OVCAR-5 = test: Growth inhibition of human OVCAR5 cells after 48 hrs by MTT assay; assay type: functional; conditions: OVCAR-5, 48 h
# Outline: (§1)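 Cancer cell lines sourced from the National Cancer Institute (USA). Cells kept in appropriate growth medium at 37 °C, 95% humidity, 5% CO2. Antiproliferation read by tetrazolium (MTT) assay. GI50 values were determined only for compounds selected after an initial single-concentration screen.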
# [1] = Half life in BALB/c mouse at 10 mg/kg, po by LC-MS/MS analysis; assay type: ADME, organism-based; conditions: in vivo
# Liver [2] = test: Intrinsic clearance in mouse liver S9 fraction assessed per mg of protein preincubated for 5 mins followed by NADPH addition measured after 30 mins by LC-MS/MS analysis; assay type: ADME, tissue-based; conditions: s9, 0.5 h
# [3] = Tmax in BALB/c mouse at 30 mg/kg, po by LC-MS/MS analysis; assay type: ADME, organism-based; conditions: in vivo
# [4] = Oral bioavailability in BALB/c mouse at 10 mg/kg by LC-MS/MS analysis; assay type: ADME, organism-based; conditions: in vivo
# [5] = Pancreas to plasma partition coefficient, Kp of the compound in BALB/c mouse at 30 mg/kg, po measured at 1 hr; assay type: ADME, organism-based; conditions: pancreas and plasma
# MIA PaCa-2 [6] = test: Antitumor activity against human MIAPaCa2 cells xenografted in CD1 nude mouse assessed as tumor growth inhibition at 50 mg/kg, po qd administered on day 10 to 25 post tumor inoculation relative to control; assay type: functional; conditions: MIA PaCa-2, po, 240 h, read-out: TGI
# [7] = molecular target: Voltage-gated inwardly rectifying potassium channel KCNH2 (Homo sapiens, UniProt Q12809); test: Inhibition of [3H]-astemizole binding to human ERG expressed in HEK293 cell membranes by scintillation counting method
# Cytochrome P450 1A2 = Cytochrome P450 1A2 (Homo sapiens, UniProt P05177); test: Inhibition of human CYP1A2 using fluorogenic substrate preincubated with co-factor for 10 mins followed by enzyme-substrate addition by fluorometric method; assay type: ADME
# Outline: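 Cofactor plus test item or vehicle, in triplicate, preincubated 10 min at 37 °C; prewarmed enzyme–substrate mix added and incubated at 37 °C with shaking. Quench: acetonitrile (CYP2C19, CYP3A4) or 0.25 M Tris in 60% methanol (CYP2C9, CYP2D6). Metabolite fluorescence read; % inhibition computed against enzyme controls and enzyme-free blanks.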
# [8] = Intrinsic clearance in human liver microsomes assessed per mg of protein at 100 uM after 30 mins by LC-MS/MS analysis; assay type: ADME, microsome; conditions: read-out: CLH
# [9] = Tmax in BALB/c mouse at 3 mg/kg, po by LC-MS/MS analysis; assay type: ADME, organism-based; conditions: in vivo
# [10] = Intrinsic clearance in monkey liver microsomes assessed per mg of protein at 100 uM after 30 mins by LC-MS/MS analysis; assay type: ADME, Macaca mulatta, microsome; conditions: rhesus monkey, read-out: CLH
# MIA PaCa-2 [11] = test: Cell cycle arrest in human MIAPaCa2 cells assessed as accumulation at S phase at 1.5 uM after 24 hrs by propidium iodide staining-based flow cytometric method (reference value: 33%); assay type: functional
# [12] = molecular target: Cyclin-dependent kinase 4/cyclin D1 (Homo sapiens) (UniProt P11802+P24385); test: Inhibition of full length wild type human CDK4/cyclin D1 expressed in mammalian expression system at 0.5 uM by KINOMEscan method relative to control
# Outline: (§2)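 Competition binding screen (KINOMEscan) at 0.5 μM; primary binding read out as % of control, lower values indicating stronger interaction.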
# CDK9/cyclin T1 = CDK9/cyclin T1 (Homo sapiens, UniProt P50750); test: Inhibition of CDK9/cyclin T1 (unknown origin) using YSPTSPSYSPTSPSYSPTSPKKK as substrate after 30 mins in presence of [33P]-gamma-ATP by filter binding assay; assay type: protein-complex assay
# [13] = Half life in mouse liver S9 fraction preincubated for 5 mins followed by NADPH addition measured after 30 mins by LC-MS/MS analysis; assay type: ADME, tissue-based
# Outline: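 Parent loss followed over time to give half-life, with NADPH as cofactor for microsomal phase I metabolism.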
# Salmonella typhimurium = test: Mutagenicity in Salmonella typhimurium TA1535 at 50 ug/plate in absence of liver S9 fraction by Ames test; assay type: toxicity; conditions: salmonella enterica subsp. enterica serovar typhimurium
# CDK4/Cyclin D3 = CDK4/Cyclin D3 (Homo sapiens, UniProt P11802); test: Inhibition of CDK4/cyclin D3 (unknown origin) after 30 mins in presence of [33P]-gamma-ATP by filter binding assay; assay type: protein-complex assay
# Liver [14] = test: Drug uptake in Sprague-Dawley rat liver at 30 mg/kg, po after 8 hrs; assay type: ADME, organism-based; conditions: in vivo
# [15] = Chemical stability of compound in phosphate buffered saline at pH 6.8 assessed as parent compound remaining at 120 ug/ml after 24 hrs by HPLC method; assay type: physicochemical; conditions: read-out: Stability
# [16] = Growth inhibition of mouse adenocarcinoma cells after 48 hrs by MTT assay; assay type: functional; conditions: Adenocarcinoma cell
# [17] = Ratio of Cmax in Sprague-Dawley rat at 30 mg/kg, po to GI50 for human MIAPaCa2 cells
# OVCAR-3 = test: Growth inhibition of human OVCAR3 cells after 48 hrs by MTT assay; assay type: functional; conditions: OVCAR-3, 48 h; outline: as §1
# [18] = molecular target: Cyclin-dependent kinase 7/ cyclin H (Homo sapiens, UniProt P50613); test: Inhibition of CDK7/cyclin H (unknown origin) after 30 mins in presence of [33P]-gamma-ATP by filter binding assay; assay type: protein-complex assay
# Mus musculus = test: Toxicity in CD1 nude mouse xenografted with human MIAPaCa2 cells assessed as mortality at 50 mg/kg, po qd administered on day 10 to 25 post tumor inoculation; assay type: organism-based; conditions: in vivo
# [19] = molecular target: CDK9/cyclin T1 (Homo sapiens) (UniProt O60563+P50750); test: Inhibition of CDK9/cyclin T1 (unknown origin) at 0.5 uM using YSPTSPSYSPTSPSYSPTSPKKK as substrate after 30 mins in presence of [33P]-gamma-ATP by filter binding assay relative to control; assay type: protein-complex assay
# [20] = Cmax in BALB/c mouse at 1 mg/kg, iv by LC-MS/MS analysis; assay type: ADME, organism-based; set-up: dose 1 mg/kg, route intravenous; conditions: in vivo
# [21] = Volume of distribution at steady state in BALB/c mouse at 1 mg/kg, iv by LC-MS/MS analysis; assay type: ADME, organism-based; conditions: in vivo, read-out: Vdss
# [22] = Half life in human hepatocytes at 3 uM after 180 mins by LC-MS/MS analysis; assay type: ADME, cell-based, Hepatocyte
# MDA-MB-468 = test: Growth inhibition of human MDA-MB-468 cells after 48 hrs by MTT assay; assay type: functional; conditions: MDA-MB-468, 48 h; outline: as §1
# [23] = Half life in BALB/c mouse at 30 mg/kg, po by LC-MS/MS analysis; assay type: ADME, organism-based; conditions: in vivo
# [24] = test system: Mast/stem cell growth factor receptor Kit (Homo sapiens), P10721 [A829P]; test: Inhibition of partial length human KIT A829P mutant expressed in mammalian expression system at 0.5 uM by KINOMEscan method relative to control; outline: as §2
# 786-0 = test: Growth inhibition of human 786-0 cells after 48 hrs by MTT assay; assay type: functional; conditions: 786-0, 48 h; outline: as §1
# COLO 205 = test: Growth inhibition of human COLO205 cells after 48 hrs by MTT assay; assay type: functional; conditions: COLO 205, 48 h; outline: as §1
# Chain of Cytochrome P450 1A2 (P05177 whole entry): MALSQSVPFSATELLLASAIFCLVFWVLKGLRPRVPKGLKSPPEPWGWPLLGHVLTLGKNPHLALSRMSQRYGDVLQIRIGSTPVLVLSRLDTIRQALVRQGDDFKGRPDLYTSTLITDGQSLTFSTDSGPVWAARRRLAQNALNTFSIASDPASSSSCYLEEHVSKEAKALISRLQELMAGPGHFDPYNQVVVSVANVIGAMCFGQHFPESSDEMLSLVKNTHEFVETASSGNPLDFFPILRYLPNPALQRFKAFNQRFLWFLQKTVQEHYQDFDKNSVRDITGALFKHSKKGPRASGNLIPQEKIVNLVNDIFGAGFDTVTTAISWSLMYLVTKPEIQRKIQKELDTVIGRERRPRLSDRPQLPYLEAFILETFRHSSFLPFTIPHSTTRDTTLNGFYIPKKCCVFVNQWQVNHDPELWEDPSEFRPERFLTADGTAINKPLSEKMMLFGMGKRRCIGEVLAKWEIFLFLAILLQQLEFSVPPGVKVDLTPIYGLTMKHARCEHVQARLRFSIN
# Chain of CDK9/cyclin T1 (O60563 whole entry): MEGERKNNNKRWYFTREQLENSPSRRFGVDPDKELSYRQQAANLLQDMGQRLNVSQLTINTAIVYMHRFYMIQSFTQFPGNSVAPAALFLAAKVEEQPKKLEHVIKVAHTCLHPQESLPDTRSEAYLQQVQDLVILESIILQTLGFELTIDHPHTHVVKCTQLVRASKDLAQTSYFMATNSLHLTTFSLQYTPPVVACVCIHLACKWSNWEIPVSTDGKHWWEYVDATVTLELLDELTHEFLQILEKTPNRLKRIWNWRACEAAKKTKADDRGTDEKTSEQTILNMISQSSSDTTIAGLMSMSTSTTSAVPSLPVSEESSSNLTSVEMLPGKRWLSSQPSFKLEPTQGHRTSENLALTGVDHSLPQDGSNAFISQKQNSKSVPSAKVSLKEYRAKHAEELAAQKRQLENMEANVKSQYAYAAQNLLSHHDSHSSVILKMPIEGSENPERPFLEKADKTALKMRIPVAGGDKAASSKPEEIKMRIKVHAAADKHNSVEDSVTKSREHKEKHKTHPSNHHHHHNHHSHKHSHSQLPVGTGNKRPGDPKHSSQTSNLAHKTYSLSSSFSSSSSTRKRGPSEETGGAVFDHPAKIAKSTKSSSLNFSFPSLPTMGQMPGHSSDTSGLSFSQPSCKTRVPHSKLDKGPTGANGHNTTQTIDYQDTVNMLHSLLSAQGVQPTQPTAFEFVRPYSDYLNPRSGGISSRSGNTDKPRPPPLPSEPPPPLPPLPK
# Chain of CDK9/cyclin T1 (P50750 whole entry): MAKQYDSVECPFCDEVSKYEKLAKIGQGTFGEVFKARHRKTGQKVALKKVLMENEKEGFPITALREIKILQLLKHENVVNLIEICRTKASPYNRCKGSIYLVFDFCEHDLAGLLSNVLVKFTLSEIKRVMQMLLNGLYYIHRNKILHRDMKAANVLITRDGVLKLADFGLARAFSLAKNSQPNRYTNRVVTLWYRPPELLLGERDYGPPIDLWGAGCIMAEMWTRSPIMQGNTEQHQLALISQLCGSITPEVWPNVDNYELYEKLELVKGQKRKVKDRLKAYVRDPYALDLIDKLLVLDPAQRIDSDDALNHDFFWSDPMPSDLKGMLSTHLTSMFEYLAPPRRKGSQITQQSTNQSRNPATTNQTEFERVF
# Chain of CDK4/Cyclin D3 (P11802 whole entry): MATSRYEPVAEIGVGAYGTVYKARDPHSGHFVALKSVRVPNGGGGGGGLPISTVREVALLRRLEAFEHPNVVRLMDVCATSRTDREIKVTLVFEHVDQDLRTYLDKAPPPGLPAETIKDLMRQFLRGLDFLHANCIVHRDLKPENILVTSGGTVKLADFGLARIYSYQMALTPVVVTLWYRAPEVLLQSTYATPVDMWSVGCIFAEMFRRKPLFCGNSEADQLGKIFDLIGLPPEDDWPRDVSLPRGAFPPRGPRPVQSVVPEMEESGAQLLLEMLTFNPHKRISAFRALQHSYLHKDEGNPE
# Chain of CDK4/Cyclin D3 (P30281 whole entry, further chain): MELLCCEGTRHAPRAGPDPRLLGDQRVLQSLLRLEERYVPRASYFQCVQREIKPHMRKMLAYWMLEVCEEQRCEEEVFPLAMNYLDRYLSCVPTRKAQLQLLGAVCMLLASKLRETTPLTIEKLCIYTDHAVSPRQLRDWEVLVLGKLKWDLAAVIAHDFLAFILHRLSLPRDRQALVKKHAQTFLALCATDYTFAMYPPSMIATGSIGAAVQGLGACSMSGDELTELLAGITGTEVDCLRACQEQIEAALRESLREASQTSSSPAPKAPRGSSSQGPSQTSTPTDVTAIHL
# Chain of Voltage-gated inwardly rectifying potassium channel KCNH2 (Q12809 whole entry): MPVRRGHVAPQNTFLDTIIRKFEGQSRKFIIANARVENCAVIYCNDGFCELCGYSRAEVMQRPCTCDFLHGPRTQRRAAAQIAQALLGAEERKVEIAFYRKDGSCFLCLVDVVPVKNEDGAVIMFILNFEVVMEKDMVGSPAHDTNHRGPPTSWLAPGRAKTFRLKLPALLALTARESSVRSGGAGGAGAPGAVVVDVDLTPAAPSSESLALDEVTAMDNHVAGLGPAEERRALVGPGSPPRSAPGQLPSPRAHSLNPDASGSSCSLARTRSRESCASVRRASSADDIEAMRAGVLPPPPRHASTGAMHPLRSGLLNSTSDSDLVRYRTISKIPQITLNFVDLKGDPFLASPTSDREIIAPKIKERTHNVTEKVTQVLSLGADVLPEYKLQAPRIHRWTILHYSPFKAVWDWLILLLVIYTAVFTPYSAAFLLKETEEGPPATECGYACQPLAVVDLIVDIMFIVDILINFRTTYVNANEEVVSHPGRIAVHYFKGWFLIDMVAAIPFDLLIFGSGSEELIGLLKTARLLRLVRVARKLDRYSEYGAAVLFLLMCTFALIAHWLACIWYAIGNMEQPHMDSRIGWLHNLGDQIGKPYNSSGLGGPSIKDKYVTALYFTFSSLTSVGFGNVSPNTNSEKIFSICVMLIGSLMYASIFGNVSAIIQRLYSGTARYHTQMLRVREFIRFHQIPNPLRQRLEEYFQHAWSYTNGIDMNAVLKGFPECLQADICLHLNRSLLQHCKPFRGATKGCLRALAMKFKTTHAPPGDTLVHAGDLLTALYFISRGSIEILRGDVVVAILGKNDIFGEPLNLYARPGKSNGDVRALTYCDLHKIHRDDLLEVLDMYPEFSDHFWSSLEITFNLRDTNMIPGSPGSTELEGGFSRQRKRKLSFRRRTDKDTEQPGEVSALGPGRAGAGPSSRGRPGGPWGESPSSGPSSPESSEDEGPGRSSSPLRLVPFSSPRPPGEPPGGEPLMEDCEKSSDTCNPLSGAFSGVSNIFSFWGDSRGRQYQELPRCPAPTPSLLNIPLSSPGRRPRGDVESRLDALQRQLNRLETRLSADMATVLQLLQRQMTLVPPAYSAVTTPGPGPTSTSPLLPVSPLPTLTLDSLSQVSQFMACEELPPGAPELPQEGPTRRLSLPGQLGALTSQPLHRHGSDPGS
# Chain of Cyclin-dependent kinase 7/ cyclin H (P51946 whole entry): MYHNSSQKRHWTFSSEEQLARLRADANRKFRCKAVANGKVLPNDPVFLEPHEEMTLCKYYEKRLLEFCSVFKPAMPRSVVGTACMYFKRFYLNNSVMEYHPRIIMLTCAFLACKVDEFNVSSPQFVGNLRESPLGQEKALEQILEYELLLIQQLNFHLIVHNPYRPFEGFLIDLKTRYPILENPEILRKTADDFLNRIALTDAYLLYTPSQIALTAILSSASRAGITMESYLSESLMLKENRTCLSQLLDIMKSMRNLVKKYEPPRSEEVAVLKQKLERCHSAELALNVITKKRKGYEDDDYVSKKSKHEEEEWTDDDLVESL
# Chain of Cyclin-dependent kinase 7/ cyclin H (P50613 whole entry): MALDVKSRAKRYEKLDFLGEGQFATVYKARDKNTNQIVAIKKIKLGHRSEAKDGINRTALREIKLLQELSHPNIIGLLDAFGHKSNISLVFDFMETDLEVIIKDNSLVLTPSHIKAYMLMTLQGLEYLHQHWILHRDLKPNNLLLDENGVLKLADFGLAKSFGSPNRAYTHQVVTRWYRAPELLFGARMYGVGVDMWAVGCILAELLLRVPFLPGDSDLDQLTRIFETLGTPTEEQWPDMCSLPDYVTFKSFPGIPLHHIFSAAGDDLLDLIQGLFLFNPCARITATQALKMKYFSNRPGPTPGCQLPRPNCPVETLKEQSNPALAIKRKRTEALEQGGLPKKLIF
# Chain of Mast/stem cell growth factor receptor Kit (Homo sapiens), P10721 [A829P] (P10721 whole entry A829P): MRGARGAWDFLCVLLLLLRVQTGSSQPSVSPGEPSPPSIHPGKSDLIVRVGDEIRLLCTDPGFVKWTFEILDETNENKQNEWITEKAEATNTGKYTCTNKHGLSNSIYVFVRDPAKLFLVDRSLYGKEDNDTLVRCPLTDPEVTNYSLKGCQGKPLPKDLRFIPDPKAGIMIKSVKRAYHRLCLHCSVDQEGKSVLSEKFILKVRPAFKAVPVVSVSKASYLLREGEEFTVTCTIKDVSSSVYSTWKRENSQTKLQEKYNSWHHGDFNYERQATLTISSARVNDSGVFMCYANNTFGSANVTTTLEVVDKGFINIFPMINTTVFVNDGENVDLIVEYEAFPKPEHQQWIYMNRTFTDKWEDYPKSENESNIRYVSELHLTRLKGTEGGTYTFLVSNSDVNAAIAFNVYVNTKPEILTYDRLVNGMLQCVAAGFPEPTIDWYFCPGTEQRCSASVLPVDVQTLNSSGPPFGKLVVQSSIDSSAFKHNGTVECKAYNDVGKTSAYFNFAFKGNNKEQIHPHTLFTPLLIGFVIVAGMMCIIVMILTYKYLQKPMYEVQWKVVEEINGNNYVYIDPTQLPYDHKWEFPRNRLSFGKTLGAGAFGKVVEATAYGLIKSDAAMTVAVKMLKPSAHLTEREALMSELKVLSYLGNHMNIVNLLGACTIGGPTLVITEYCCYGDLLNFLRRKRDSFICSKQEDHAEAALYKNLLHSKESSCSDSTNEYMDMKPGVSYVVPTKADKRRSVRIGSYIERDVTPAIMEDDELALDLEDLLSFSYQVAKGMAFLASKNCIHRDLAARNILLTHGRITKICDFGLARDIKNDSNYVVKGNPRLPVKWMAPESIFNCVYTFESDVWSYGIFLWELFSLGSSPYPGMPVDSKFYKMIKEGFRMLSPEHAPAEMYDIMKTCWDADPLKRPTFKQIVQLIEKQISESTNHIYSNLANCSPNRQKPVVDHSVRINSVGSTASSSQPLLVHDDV
smiles,measurement,setting,value
CN1CC[C@H](c2c(O)cc(O)c3c(=O)cc(/C=C/c4c(Cl)cccc4Cl)oc23)[C@H](O)C1,GI50,OVCAR-5,7 µM
same,half-life,[1],3.61 h
same,CLint,Liver [2],16 µL/min/mg
same,Tmax,[3],0.54 h
same,bioavailability,[4],70.7%
same,Kp at 1 h,[5],24.4
same,inhibition in vivo at 50 mg/kg,MIA PaCa-2 [6],40 to 52%
same,IC50,[7],> 50 µM
same,IC50,Cytochrome P450 1A2,> 20 µM
same,microsomal CLint at 100 µM,[8],< 8.6 µL/min/mg
same,Tmax,[9],0.37 h
same,microsomal CLint at 100 µM,[10],54.8 µL/min/mg
same,Activity,MIA PaCa-2 [11],33%
same,inhibition,[12],> 98%
same,IC50,CDK9/cyclin T1,0.0019 µM
same,half-life,[13],1.43 h
same,Activity,Salmonella typhimurium,Non-Toxic
same,IC50,CDK4/Cyclin D3,0.0225 µM
same,Drug uptake,Liver [14],Active
same,"remaining at 24 h, 120 ug/ml",[15],81%
same,GI50,[16],1.2 µM
same,Ratio,[17],4
same,GI50,OVCAR-3,8 µM
same,IC50,[18],0.711 µM
same,Activity,Mus musculus,Non-Toxic
same,inhibition,[19],94%
same,Cmax,[20],677 nM
same,Vd,[21],14.1 L/kg
same,half-life at 3 µM,[22],12.1 h
same,GI50,MDA-MB-468,4 µM
same,half-life,[23],3.62 h
same,inhibition,[24],> 98%
same,GI50,786-0,6 µM
same,GI50,COLO 205,7 µM
